Tested on: PC9 cells
Test: Cell cycle by PI staining flow cytometry
Assay type: cell-based, human
Settings: PC9, 24 h
Method in brief: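 Cells in RPMI 1640 with 10% FBS (37°C, 5% CO2) were seeded in 6-well plates at 20–25% confluence and exposed to graded test compound or a reference EGFR inhibitor for 24 h. They were then fixed in 70% ethanol for 24 h at 4°C, washed twice in PBS, treated with RNase A at 37°C for 30 min and stained with PI (50 μg/mL) for 10 min. DNA content was read by flow cytometry.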

Q: `COc1cc2ncnc(Nc3ccc(F)c(Cl)c3)c2cc1OCCCN1CCOCC1` [gefitinib] was tested. Which cell cycle arrest did it give?
A: arrested only PC9 (EGFR L858R+) cells at G0/G1 phase

Source: publication PMC9828441 (Acta Biochimica et Biophysica Sinica, 2022)
